Assay results reported in ChEMBL document CHEMBL1765003, “Discovery of (1S,2R,3R)-2,3-dimethyl-2-phenyl-1-sulfamidocyclopropanecarboxylates: novel and highly selective aggrecanase inhibitors” (J Med Chem, 2011).
pIC50: −log10 of the molar value.

What was measured:
Cytochrome P450 3A4 = Cytochrome P450 3A4 (Homo sapiens, UniProt P08684); test: Inhibition of CYP3A4 at up to 50 uM; format: ADME
[1] = target: Disintegrin and metalloproteinase domain-containing protein 17 (Homo sapiens, UniProt P78536); test: Inhibition of human recombinant TACE after 60 mins by fluorescence plate reader
Sequence of Disintegrin and metalloproteinase domain-containing protein 17 (P78536 whole entry, the tested form may be a part): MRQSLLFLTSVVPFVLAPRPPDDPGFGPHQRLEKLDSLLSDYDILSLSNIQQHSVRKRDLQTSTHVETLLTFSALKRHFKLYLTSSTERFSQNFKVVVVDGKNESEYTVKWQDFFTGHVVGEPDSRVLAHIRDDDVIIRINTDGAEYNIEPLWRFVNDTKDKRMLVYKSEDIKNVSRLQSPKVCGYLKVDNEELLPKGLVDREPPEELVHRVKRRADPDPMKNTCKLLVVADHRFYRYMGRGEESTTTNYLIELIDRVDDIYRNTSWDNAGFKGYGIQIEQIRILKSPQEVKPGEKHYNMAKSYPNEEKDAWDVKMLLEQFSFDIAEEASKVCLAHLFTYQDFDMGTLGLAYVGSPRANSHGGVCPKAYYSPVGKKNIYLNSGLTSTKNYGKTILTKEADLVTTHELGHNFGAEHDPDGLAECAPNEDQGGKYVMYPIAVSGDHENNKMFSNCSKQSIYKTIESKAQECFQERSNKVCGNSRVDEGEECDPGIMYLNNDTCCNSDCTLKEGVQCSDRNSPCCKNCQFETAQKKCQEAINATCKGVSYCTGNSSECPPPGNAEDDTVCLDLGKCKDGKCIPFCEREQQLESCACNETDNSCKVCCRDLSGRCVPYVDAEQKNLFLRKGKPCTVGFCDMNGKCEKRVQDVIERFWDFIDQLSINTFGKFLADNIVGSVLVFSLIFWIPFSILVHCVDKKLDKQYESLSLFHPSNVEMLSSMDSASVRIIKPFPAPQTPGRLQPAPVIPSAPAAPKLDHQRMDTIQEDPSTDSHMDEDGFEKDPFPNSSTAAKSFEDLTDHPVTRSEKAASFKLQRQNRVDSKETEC
In short: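 rh-TACE at 80 ng/mL with 10 μM MCA-Pro-Leu-Ala-Gln-Ala-Val-Dpa-Arg-Ser-Ser-Ser-Arg-NH₂, in 100 mM Tris-HCl pH 7.5, 150 mM NaCl, 10 mM CaCl₂, 0.05% Brij-35. Inhibitor preincubated for 15 min at 25 °C. Fluorescence (ex 325/em 405 nm) read at 60 min. IC50 from three linear-range points; mean of ≥2.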

[2] = target: T1, A disintegrin and metalloproteinase with thrombospondin motifs 5 (Homo sapiens, UniProt Q9UNA0); test: Inhibition of human recombinant aggrecanase 2 after 150 mins by fluorescence plate reader
T1 sequence (Q9UNA0 whole entry): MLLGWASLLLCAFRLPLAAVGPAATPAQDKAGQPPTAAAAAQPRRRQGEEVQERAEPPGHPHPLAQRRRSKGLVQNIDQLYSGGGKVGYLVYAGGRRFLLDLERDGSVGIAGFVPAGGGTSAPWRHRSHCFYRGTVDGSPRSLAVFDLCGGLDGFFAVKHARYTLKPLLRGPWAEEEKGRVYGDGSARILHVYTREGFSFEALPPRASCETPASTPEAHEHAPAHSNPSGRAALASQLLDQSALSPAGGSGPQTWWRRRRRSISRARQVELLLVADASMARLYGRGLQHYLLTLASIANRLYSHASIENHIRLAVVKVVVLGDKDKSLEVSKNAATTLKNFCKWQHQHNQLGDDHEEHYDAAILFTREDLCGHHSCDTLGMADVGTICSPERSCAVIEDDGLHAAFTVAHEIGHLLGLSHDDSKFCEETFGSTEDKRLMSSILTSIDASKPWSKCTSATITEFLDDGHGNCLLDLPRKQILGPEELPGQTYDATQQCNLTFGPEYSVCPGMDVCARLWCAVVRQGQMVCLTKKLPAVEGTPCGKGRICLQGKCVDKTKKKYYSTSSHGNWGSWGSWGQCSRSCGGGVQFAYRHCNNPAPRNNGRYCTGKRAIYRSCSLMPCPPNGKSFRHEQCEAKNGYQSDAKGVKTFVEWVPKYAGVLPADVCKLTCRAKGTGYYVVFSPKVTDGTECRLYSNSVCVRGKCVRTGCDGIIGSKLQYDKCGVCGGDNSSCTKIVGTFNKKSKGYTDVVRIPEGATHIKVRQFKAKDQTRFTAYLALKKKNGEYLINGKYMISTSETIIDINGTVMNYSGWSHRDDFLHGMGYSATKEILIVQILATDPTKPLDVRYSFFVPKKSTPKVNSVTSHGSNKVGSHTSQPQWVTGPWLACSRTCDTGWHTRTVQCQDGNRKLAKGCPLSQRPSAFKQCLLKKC

Cytochrome P450 2C9 = Cytochrome P450 2C9 (Homo sapiens, UniProt P11712); test: Inhibition of CYP2C9 at up to 50 uM; format: ADME
Sequence of Cytochrome P450 2C9 (P11712 whole entry): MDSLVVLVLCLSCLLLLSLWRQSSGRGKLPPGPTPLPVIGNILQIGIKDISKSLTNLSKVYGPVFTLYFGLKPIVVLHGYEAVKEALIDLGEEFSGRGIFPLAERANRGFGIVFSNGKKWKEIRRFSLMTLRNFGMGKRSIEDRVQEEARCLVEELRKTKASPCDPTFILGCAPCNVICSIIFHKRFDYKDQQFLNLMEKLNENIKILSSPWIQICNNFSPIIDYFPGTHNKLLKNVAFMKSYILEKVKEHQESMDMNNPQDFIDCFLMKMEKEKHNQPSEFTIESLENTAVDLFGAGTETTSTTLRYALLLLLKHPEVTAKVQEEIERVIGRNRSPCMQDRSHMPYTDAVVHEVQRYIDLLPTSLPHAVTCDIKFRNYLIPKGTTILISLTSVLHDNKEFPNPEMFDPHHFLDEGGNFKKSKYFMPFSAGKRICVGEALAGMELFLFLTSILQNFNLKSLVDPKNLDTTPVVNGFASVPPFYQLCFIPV

Cytochrome P450 2A6 = target: T2, Cytochrome P450 2A6 (Homo sapiens, UniProt P11509); test: Inhibition of CYP2A6 at up to 50 uM; format: ADME
T2 sequence (P11509 whole entry): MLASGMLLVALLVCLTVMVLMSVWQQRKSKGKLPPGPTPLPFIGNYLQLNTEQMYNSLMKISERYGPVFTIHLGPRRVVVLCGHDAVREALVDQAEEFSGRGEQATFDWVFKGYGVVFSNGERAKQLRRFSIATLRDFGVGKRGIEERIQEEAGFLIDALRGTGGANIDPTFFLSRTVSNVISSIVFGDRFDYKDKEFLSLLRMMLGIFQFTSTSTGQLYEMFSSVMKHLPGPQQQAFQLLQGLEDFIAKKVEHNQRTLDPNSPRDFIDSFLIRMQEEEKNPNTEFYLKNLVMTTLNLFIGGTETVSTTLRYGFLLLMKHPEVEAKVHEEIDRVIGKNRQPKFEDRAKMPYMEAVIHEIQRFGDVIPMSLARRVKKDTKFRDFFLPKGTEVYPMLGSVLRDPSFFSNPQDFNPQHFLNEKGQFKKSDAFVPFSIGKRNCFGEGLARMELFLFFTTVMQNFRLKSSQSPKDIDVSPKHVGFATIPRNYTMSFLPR

[3] = Volume of distribution at steady state in Sprague-Dawley rat at 1 mg/kg, iv; format: ADME, organism-based; parameters: dose 1 mg/kg, route intravenous; conditions: in vivo, read-out: Vdss
In short: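 Intravenous dose of 1 mg/kg. Blood sampled at 0.50, 1, 2, 4, 8 and 24 h. Plasma obtained by centrifugation at 10 000 rpm for 5 min and kept at −20 °C until analysis.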

[4] = Cmax in Sprague-Dawley rat at 10 mg/kg, po; format: ADME, organism-based; parameters: dose 10 mg/kg, route oral; conditions: in vivo
Collagenase 3 = Collagenase 3 (Homo sapiens, UniProt P45452); test: Inhibition of human recombinant MMP13 after 60 mins by fluorescence plate reader
In short: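 rh-MMP-13 at 40 ng/mL with 5 μM 7-MCA-Pro-CHA-Gly-NVal-His-Ala-DPA, in Tris-HCl pH 7.5/NaCl/CaCl₂/0.05% Brij-35. Pretreatment with inhibitor for 15 min at 25 °C, then substrate started the reaction. Fluorescence (ex 325/em 405 nm) read at 60 min. IC50 from three central linear points, averaged over ≥2 determinations.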

Sequence of Cytochrome P450 3A4 (P08684 whole entry, the tested form may be a part): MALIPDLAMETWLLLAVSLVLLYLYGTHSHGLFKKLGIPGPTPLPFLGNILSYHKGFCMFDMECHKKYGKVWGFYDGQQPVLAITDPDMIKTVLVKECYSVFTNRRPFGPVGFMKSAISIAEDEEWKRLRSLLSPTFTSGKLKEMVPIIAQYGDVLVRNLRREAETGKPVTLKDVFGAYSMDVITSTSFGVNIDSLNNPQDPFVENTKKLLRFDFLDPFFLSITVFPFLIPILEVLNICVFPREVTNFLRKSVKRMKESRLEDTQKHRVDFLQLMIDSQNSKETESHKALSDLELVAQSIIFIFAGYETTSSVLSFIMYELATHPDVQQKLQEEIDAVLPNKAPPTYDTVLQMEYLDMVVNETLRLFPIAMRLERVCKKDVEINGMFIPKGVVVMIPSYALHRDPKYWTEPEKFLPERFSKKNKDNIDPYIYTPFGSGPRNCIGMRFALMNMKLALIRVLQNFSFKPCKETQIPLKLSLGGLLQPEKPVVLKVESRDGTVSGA

## C[C@@H]1[C@](C)(c2ccccc2)[C@]1(NS(=O)(=O)N1CCc2c(nc3cc(F)ccn23)C1)C(=O)O
Cytochrome P450 3A4
  inhibition (INH): Not Active
[1]
  pIC50: < 5.00
[2]
  pIC50: 8.08
Cytochrome P450 2C9
  inhibition (INH): Not Active
Cytochrome P450 2A6
  inhibition (INH): Not Active
[3]
  Vd: 0.25 L/kg
[4]
  Cmax: 54.1 µM
Collagenase 3
  pIC50: < 5.00
